Laboratory results taken from ChEMBL document CHEMBL1128465, “Synthesis and evaluation of certain thiosangivamycin analogs as potential inhibitors of cell proliferation and human cytomegalovirus” (J Med Chem, 1995).
pIC50: −log10 of the molar value.

Assays:
Human alphaherpesvirus 1 = test: Antiviral activity against herpes simplex virus type 1(HSV-1) ELISA method; type: functional, organism-based
KB = test: In vitro inhibition of KB cell proliferation.; type: functional, cell-based, Homo sapiens
In short: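 KB cells grown over two population doublings of untreated controls with compound; proliferation quantified by crystal violet staining and spectrophotometric reading of dye eluted from stained cells. Values are IC50s averaged from two or four experiments, some from a single experiment.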

Human betaherpesvirus 5 [1] = test: In vitro antiviral activity against human cytomegalovirus by yield reduction assay.; type: functional
In short: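 HCMV yield reduction assay; result given as IC90. Averages from two or four experiments, some single; highest concentration tested 100.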

Human betaherpesvirus 5 [2] = test: In vitro antiviral activity against human cytomegalovirus by plaque method.; type: functional, organism-based
In short: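 HCMV plaque reduction assay; result given as IC50 (concentration reducing plaque number by 50%). Averages from two or four experiments, some from a single experiment; highest concentration tested 100.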

L1210 = test: Inhibition of L1210 murine leukemic cells proliferation in vitro; type: functional, cell-based, Mus musculus
In short: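 L1210 murine leukemia cells grown with compound; cell counts taken at 0, 48 and 96 h. Where growth rate in treated cultures fell during the run, the 48–96 h rate was used.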

HFF = test: Visual cytotoxicity scored on HFF cells at the time of HCMV plaque enumeration.; type: functional, cell-based, Homo sapiens
In short: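 Stationary HFF cells not affected by the plaque-assay virus examined microscopically for cytotoxicity, scored at the time HCMV plaques were counted. Top concentration tested 100; averages of two or four experiments, some single.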

SMILES	pIC50 (Human alphaherpesvirus 1; Human alphaherpesvirus 1)	pIC50 (KB; Homo sapiens, KB)	IC90 (Human betaherpesvirus 5 [1]; Human betaherpesvirus 5) [µM]	pIC50 (Human betaherpesvirus 5 [2]; Human betaherpesvirus 5)	pIC50 (L1210; Mus musculus, L1210)	pIC50 (HFF; Homo sapiens, HFF)	pIC50 (Human alphaherpesvirus 1)	pIC50 (KB; kb)	IC90 (Human betaherpesvirus 5 [1]) [µM]	pIC50 (Human betaherpesvirus 5 [2])	pIC50 (L1210; l1210)	pIC50 (HFF; hff)
N=C(S)c1cn([C@@H]2O[C@H](CO)[C@@H](O)[C@@H]2N)c2ncnc(N)c12	4.55	5.60	41	5.80	5.70	4.14						
N#Cc1cn([C@@H]2O[C@H](CO)[C@@H](O)[C@H]2O)c2ncnc(N)c12 (stereo in doubt; 2) [TOYOCAMYCIN]							6.40	7.00	0.3	6.52	7.00	6.52
NC(=S)c1cn(C2C=CC(CO)O2)c2ncnc(N)c12 (stereo not given)	4.85	5.30	5	5.57	5.52	4.74						
N#Cc1cn([C@H]2C[C@H](O)[C@@H](CO)O2)c2ncnc(N)c12	5.35	4.60	13	4.46	4.10	4.18						
N#Cc1cn([C@@H]2O[C@H](CO)[C@@H](O)[C@H]2O)c2ncnc(N)c12 (stereo in doubt; A) [TOYOCAMYCIN]										7.00		7.52
N#Cc1cn(C2CCC(CO)O2)c2ncnc(N)c12 (stereo not given)	4.68	4.06	90	4.72		< 4.00						
N#Cc1cn(C2C=CC(CO)O2)c2ncnc(N)c12 (stereo not given)	4.39	3.75	> 100	5.29		< 4.00						
N#Cc1cn([C@@H]2O[C@H](CO)[C@@H](O)[C@@H]2N)c2ncnc(N)c12	3.49		110		4.00	< 4.00						
NC(=S)c1cn([C@@H]2O[C@H](CO)[C@H](O)[C@H]2O)c2ncnc(N)c12	5.72	6.00	0.4	6.22	6.30	6.22						
N#Cc1cn(C2OC(CO)CC2O)c2ncnc(N)c12 (stereo not given)	5.59	5.40	1.4	6.40	7.00	5.52						
Nc1nc2c(ncn2COC(CO)CO)c(=O)[nH]1 [GANCICLOVIR]		< 4.00	1.8			< 4.00						
NC(=S)c1cn([C@H]2C[C@H](O)[C@@H](CO)O2)c2ncnc(N)c12	5.09	5.15	15	5.24	5.41	4.39						
NC(=S)c1cn(C2CCC(CO)O2)c2ncnc(N)c12 (stereo not given)	5.22	4.96	12	5.60	4.62	4.54						
NC(=S)c1cn([C@@H]2O[C@H](CO)[C@@H](O)[C@@H]2O)c2ncnc(N)c12	5.33	5.70	1.9	6.05	5.30	4.54						
N#Cc1cn([C@@H]2O[C@H](CO)[C@@H](O)[C@H]2O)c2ncnc(N)c12 (stereo in doubt; 6) [TOYOCAMYCIN]								4.77	14			
NC(=S)c1cn(C2OC(CO)CC2O)c2ncnc(N)c12 (stereo not given)	4.24	5.52	3	6.30	6.22	5.68						
C[C@H]1OC(n2cc(C(=N)S)c3c(N)ncnc32)[C@H](O)[C@@H]1O (stereo not given in full)		6.30		5.51	5.52	5.49						
NC(=S)c1cn([C@@H]2O[C@H](CO)[C@@H](O)[C@H]2O)c2ncnc(N)c12		7.52	0.1	6.40	7.52	6.49						
